Laboratory results taken from ChEMBL document CHEMBL2163244, “Structure-guided design, synthesis and biological evaluation of novel DNA ligase inhibitors with in vitro and in vivo anti-staphylococcal activity” (Bioorg Med Chem Lett, 2012).
Converted amounts (≈) assume the structure as drawn. The source made the active and inactive calls. The rule behind the calls is not given here.

Legend:
Staphylococcus aureus = assay: Antibacterial activity against wild type Staphylococcus aureus ATCC 29213 by CLSI dilution method; type: functional
[1] = Inhibition of Streptococcus pneumoniae NAD-dependent DNA ligase assessed as equilibrium dissociation constant
Escherichia coli [2] = assay: Antibacterial activity against tolC/rfaC-deficient Escherichia coli harboring ligA251 mutant; type: functional
Procedure, shortened: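 MIC read-out. The E. coli strain carries only the ligA251 allele (L15F exchange), which gives more than 20-fold reduced ligation activity and sensitizes it to LigA inhibitors.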

[3] = molecular target: DNA ligase 1 (Homo sapiens) (UniProt P18858); assay: Inhibition of human DNA Ligase 1
Sequence of DNA ligase 1 (Homo sapiens) (P18858 whole entry): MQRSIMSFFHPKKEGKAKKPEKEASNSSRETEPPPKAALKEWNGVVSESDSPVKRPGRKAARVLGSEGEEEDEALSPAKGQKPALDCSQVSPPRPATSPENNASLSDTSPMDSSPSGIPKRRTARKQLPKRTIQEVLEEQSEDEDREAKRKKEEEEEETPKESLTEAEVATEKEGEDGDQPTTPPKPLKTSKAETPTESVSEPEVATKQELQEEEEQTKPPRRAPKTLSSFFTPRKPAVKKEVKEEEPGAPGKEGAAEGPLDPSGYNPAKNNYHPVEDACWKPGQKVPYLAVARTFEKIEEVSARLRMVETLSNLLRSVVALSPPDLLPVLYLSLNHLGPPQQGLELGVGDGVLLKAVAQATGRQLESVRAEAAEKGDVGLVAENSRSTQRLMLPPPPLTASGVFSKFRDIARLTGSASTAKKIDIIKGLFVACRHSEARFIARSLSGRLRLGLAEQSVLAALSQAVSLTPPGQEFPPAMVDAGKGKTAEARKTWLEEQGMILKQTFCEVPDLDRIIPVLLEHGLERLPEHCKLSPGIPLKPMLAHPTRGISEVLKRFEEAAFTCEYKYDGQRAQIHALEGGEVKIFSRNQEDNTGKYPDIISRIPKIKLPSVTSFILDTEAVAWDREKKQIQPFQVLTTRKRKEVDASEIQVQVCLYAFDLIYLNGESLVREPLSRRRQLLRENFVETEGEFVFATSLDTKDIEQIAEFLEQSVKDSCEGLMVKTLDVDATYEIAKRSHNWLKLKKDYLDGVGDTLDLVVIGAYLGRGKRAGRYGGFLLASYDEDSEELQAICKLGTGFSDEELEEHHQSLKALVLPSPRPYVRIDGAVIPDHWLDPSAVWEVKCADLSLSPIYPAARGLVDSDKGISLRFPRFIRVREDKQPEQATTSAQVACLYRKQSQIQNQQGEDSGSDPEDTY

[4] = Inhibition of Escherichia coli NAD-dependent DNA ligase
Streptococcus pneumoniae = assay: Antibacterial activity against wild type Streptococcus pneumoniae A-216 by CLSI dilution method; type: functional
Escherichia coli [5] = assay: Antibacterial activity against tolC/rfaC-deficient Escherichia coli; type: functional
[6] = molecular target: T1, Dihydrofolate reductase (Homo sapiens) (UniProt P00374); assay: Inhibition of human DHFR
T1 sequence (whole entry): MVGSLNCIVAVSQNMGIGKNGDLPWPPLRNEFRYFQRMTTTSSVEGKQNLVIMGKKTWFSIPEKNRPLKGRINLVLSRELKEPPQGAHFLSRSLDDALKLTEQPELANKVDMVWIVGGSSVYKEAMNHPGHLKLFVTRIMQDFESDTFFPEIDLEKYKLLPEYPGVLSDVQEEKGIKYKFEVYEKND

Haemophilus influenzae = assay: Antibacterial activity against wild type Haemophilus influenzae A921 by CLSI dilution method; type: functional

In the case of NC(=O)c1cc2cc(C3CC3)c(C(F)(F)F)nc2nc1N, the MIC (Staphylococcus aureus) is reported as 1 µg/mL (≈ 3.38 µM), the Kd [1] is reported as 83 nM and the MIC (Escherichia coli [2]) is reported as 0.125 µg/mL (≈ 0.422 µM). For the same molecule, the inhibition [3] was “inactive”, the IC50 [4] was 400 nM and the MIC (Streptococcus pneumoniae) was 16 µg/mL (≈ 54 µM). For the same molecule, the MIC (Escherichia coli [5]) was 2 µg/mL (≈ 6.75 µM), the inhibition [6] was “inactive” and the MIC (Haemophilus influenzae) was 0.5 µg/mL (≈ 1.69 µM).

Work on CCc1cc2cc(C(N)=O)c(N)nc2nc1C(F)(F)F yielded an MIC (Staphylococcus aureus) of 4 µg/mL (≈ 14.1 µM), a Kd [1] of 75 nM and an MIC (Escherichia coli [2]) of 0.25 µg/mL (≈ 0.88 µM). The inhibition [3] was “inactive”, the IC50 [4] was 600 nM and the MIC (Streptococcus pneumoniae) was greater than 16 µg/mL. For the same molecule, the MIC (Escherichia coli [5]) was 8 µg/mL (≈ 28.1 µM), the inhibition [6] was “inactive” and the MIC (Haemophilus influenzae) was 2 µg/mL (≈ 7.04 µM).

Cc1cc2cc(C(N)=O)c(N)nc2nc1C(F)(F)F showed an MIC (Staphylococcus aureus) of 4 µg/mL (≈ 14.8 µM), a Kd [1] of 48 nM and an MIC (Escherichia coli [2]) of 0.063 µg/mL (≈ 0.233 µM). The inhibition [3] was “inactive”, the IC50 [4] was 500 nM and the MIC (Streptococcus pneumoniae) was 8 µg/mL (≈ 29.6 µM). For the same molecule, the MIC (Escherichia coli [5]) was 0.5 µg/mL (≈ 1.85 µM), the inhibition [6] was “inactive” and the MIC (Haemophilus influenzae) was 0.25 µg/mL (≈ 0.925 µM).

Nc1ccc2c(Cl)cc(C(F)(F)F)nc2n1 showed an IC50 [4] of 25000 nM.

Work on NC(=O)c1cc2c(CCO)cc(C(F)(F)F)nc2nc1N yielded an MIC (Staphylococcus aureus) greater than 16 µg/mL, a Kd [1] of 431 nM and an MIC (Escherichia coli [2]) of 1 µg/mL (≈ 3.33 µM). The inhibition [3] was “inactive”, the IC50 [4] was 10000 nM and the MIC (Streptococcus pneumoniae) was greater than 16 µg/mL. For the same molecule, the MIC (Escherichia coli [5]) was greater than 16 µg/mL, the inhibition [6] was “inactive” and the MIC (Haemophilus influenzae) was 1 µg/mL (≈ 3.33 µM).

In the case of NC(=O)c1cc2ccc(C(F)(F)F)nc2nc1N, the MIC (Staphylococcus aureus) is reported as 8 µg/mL (≈ 31.2 µM), the Kd [1] is reported as 101 nM and the MIC (Escherichia coli [2]) is reported as 0.125 µg/mL (≈ 0.488 µM). The inhibition [3] was “inactive”, the IC50 [4] was 500 nM and the MIC (Streptococcus pneumoniae) was greater than 16 µg/mL. The MIC (Escherichia coli [5]) was 16 µg/mL (≈ 62.5 µM), the inhibition [6] was “inactive” and the MIC (Haemophilus influenzae) was 0.5 µg/mL (≈ 1.95 µM).

Molecule NC(=O)c1cc2c3c(c(Cl)nc2nc1N)CC3 has an MIC (Staphylococcus aureus) of 16 µg/mL (≈ 64.3 µM), a Kd [1] of 152 nM and an MIC (Escherichia coli [2]) of 0.25 µg/mL (≈ 1.01 µM). The inhibition [3] was “inactive”, the IC50 [4] was 600 nM and the MIC (Streptococcus pneumoniae) was greater than 16 µg/mL. For the same molecule, the MIC (Escherichia coli [5]) was 8 µg/mL (≈ 32.2 µM), the inhibition [6] was “inactive” and the MIC (Haemophilus influenzae) was 8 µg/mL (≈ 32.2 µM).

Work on NC(=O)c1cc2cc(CCc3ccccc3)c(C(F)(F)F)nc2nc1N yielded an MIC (Staphylococcus aureus) greater than 16 µg/mL, a Kd [1] of 1220 nM and an MIC (Escherichia coli [2]) of 32 µg/mL (≈ 88.8 µM). For the same molecule, the inhibition [3] was “inactive”, the IC50 [4] was greater than 10000 nM and the MIC (Streptococcus pneumoniae) was greater than 16 µg/mL. The MIC (Escherichia coli [5]) was greater than 16 µg/mL, the inhibition [6] was “inactive” and the MIC (Haemophilus influenzae) was greater than 16 µg/mL.

In the case of Cc1c(Cc2ccncc2)c(Cl)nc2nc(N)c(C(N)=O)cc12, the MIC (Staphylococcus aureus) is reported as greater than 16 µg/mL, the Kd [1] is reported as 118 nM and the MIC (Escherichia coli [2]) is reported as 0.25 µg/mL (≈ 0.763 µM). For the same molecule, the inhibition [3] was “inactive”, the IC50 [4] was 1000 nM and the MIC (Streptococcus pneumoniae) was 8 µg/mL (≈ 24.4 µM). The MIC (Escherichia coli [5]) was greater than 16 µg/mL, the inhibition [6] was “inactive” and the MIC (Haemophilus influenzae) was 2 µg/mL (≈ 6.1 µM).

NC(=O)c1cc2cc(C3CCCC3)c(C(F)(F)F)nc2nc1N gave an MIC (Staphylococcus aureus) greater than 16 µg/mL, a Kd [1] of 150 nM and an MIC (Escherichia coli [2]) of 4 µg/mL (≈ 12.3 µM). The inhibition [3] was “inactive”, the IC50 [4] was 2500 nM and the MIC (Streptococcus pneumoniae) was 16 µg/mL (≈ 49.3 µM). For the same molecule, the MIC (Escherichia coli [5]) was greater than 16 µg/mL, the inhibition [6] was “inactive” and the MIC (Haemophilus influenzae) was 16 µg/mL (≈ 49.3 µM).

For NC(=O)c1cc2c(N3CC[C@@H](N)C3)c(Br)c(C(F)(F)F)nc2nc1N, the MIC (Staphylococcus aureus) was greater than 16 µg/mL, the Kd [1] was 86 nM and the MIC (Escherichia coli [2]) was 1 µg/mL (≈ 2.39 µM). For the same molecule, the inhibition [3] was “inactive”, the IC50 [4] was 1000 nM and the MIC (Streptococcus pneumoniae) was greater than 16 µg/mL. The MIC (Escherichia coli [5]) was greater than 16 µg/mL, the inhibition [6] was “inactive” and the MIC (Haemophilus influenzae) was 8 µg/mL (≈ 19.1 µM).

CC(C)(C)c1nc2nc(N)c(C(N)=O)cc2cc1Br showed an MIC (Staphylococcus aureus) of 4 µg/mL (≈ 12.4 µM), a Kd [1] of 77 nM and an MIC (Escherichia coli [2]) of 0.25 µg/mL (≈ 0.774 µM). For the same molecule, the inhibition [3] was “inactive”, the IC50 [4] was 300 nM and the MIC (Streptococcus pneumoniae) was 8 µg/mL (≈ 24.8 µM). The MIC (Escherichia coli [5]) was 8 µg/mL (≈ 24.8 µM), the inhibition [6] was “inactive” and the MIC (Haemophilus influenzae) was 2 µg/mL (≈ 6.19 µM).

Molecule NC(=O)c1cc2c(-c3ccccc3)cc(C(F)(F)F)nc2nc1N has an MIC (Staphylococcus aureus) greater than 16 µg/mL, a Kd [1] of 237 nM and an MIC (Escherichia coli [2]) of 0.5 µg/mL (≈ 1.5 µM). The inhibition [3] was “inactive”, the IC50 [4] was 2500 nM and the MIC (Streptococcus pneumoniae) was greater than 16 µg/mL. For the same molecule, the MIC (Escherichia coli [5]) was 32 µg/mL (≈ 96.3 µM), the inhibition [6] was “inactive” and the MIC (Haemophilus influenzae) was 8 µg/mL (≈ 24.1 µM).

In the case of CC(C)(C)OC(=O)N1CC(c2nc3nc(N)c(C(N)=O)cc3cc2Br)C1, the MIC (Staphylococcus aureus) is reported as greater than 16 µg/mL, the Kd [1] is reported as 2610 nM and the inhibition [3] is reported as “inactive”. It also gave an IC50 [4] greater than 5000 nM, an MIC (Streptococcus pneumoniae) greater than 16 µg/mL and an MIC (Escherichia coli [5]) greater than 16 µg/mL. The inhibition [6] was “inactive” and the MIC (Haemophilus influenzae) was greater than 16 µg/mL.
